Assay results reported in paper PMC12235443 (RSC Chemical Biology, 2025).
Square brackets hold non-standard residues; d marks the D form. Peptide text beside a SMILES is read from it. 2Nal = N[C@@H](Cc1ccc2ccccc2c1)C(=O)O

Legend:
iCP over sCP = experiment: Selectivity index, mean iCP percent degraded over sCP percent degraded; type: biochemical
[1] = molecular target: iCP-PA28-activated complex (Homo sapiens, UniProt P28062); experiment: LC-MS hydrolysis of dialanine substrates by iCP-PA28-activated complex; type: biochemical; settings: 25 µM substrate, iCP + 7.5X PA28, 4 hours, triplicate, Fig. 3B
Method in brief: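 Purified human iCP, activated with PA28, incubated with 25 μM test substrate for 4 hours. Each substrate is a modified recognition sequence joined to a constant dialanine cargo, with expected cleavage at the amide bond between them. Products analysed by LC-MS as percent degraded. Triplicate, mean ± standard deviation. Singly modified substrates compared with the unmodified-sequence dialanine control by t-test.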

Hydrolysis by iCP-PA28-activated complex compared with control ATMWAA [1]	Compound	Isoform selectivity for the iCP (iCP over sCP; Fig. 3C conditions)	Increase of substrate selectivity for the iCP compared with the ATMW scaffold (iCP over sCP; ratio of selectivity indices, analogue vs ATMWAA)
hydrolyzed well by the iCP	CSCC[C@H](NC(=O)[C@@H](NC(=O)[C@H](C)N)[C@@H](C)O)C(=O)N[C@@H](Cc1ccc2ccccc2c1)C(=O)N[C@@H](C)C(=O)N[C@@H](C)C(N)=O [ATM(2-Nal)] (H-ATM[2Nal]AA-NH2)	not isoform selective	–
–	morph-Ala-Orn-(Met?O2)-Trp(7,Me) [mAO(Met=O2) W(7,Me)]	–	about 3 fold
